CHT PAM: human CHT allosteric activation; B-score at 10 µM; 310,000 tested, 0.49% active; CHT-expressing cells, membrane potential dye, choline EC20; stronger effect = higher value; LV-AA mutant CHT in HEK293 cells; Q9GZV3;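 active = initial fluorescence not abnormally high and integrated response B-score, plate-corrected, over 3 SD above library mean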
Target sequence (Q9GZV3 whole entry, looked up): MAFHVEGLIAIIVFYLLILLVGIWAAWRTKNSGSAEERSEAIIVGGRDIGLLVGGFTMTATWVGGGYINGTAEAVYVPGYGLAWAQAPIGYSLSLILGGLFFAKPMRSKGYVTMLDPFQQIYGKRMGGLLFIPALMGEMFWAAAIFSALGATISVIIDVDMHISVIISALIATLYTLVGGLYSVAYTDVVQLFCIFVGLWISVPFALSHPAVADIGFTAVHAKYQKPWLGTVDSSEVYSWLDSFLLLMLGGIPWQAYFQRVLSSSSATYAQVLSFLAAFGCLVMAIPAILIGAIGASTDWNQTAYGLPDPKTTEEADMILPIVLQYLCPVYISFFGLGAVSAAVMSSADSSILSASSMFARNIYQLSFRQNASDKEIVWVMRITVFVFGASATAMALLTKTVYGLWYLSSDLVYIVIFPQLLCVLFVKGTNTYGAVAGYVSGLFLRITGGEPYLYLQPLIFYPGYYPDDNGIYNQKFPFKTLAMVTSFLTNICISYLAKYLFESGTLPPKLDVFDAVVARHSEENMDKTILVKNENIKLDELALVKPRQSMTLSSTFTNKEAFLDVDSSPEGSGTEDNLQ
HSF1 inhib: HSF1 inhibition. NIH3T3-HGL HSE-luciferase, MG132-induced, luminescence 8 h; stronger effect = lower value. activity change, negative = inhibition, % at 7.5 µM (by protocol). 300,000 tested, 0.77% active. AID 2098;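 active = more than half of replicate wells show activity change below -50%, luminescence cut by over half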;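 also: luciferase reports HSF-1 transcriptional activity via heat shock element; 0% = median of DMSO wells and -100% = zero luminescence signal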
Hep lipid drop: modulators of hepatic lipid droplet formation. AML12 mouse hepatocytes, oleate lipid droplets, BODIPY imaging. inhibition, % at 6.5 µM. 240,000 tested, 0.4% active. AID 1656;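 active = lipid droplet intensity inhibited by at least 50%, with more than 500 cells counted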
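Material – AML12 mouse liver cells · Also added – oleate loading, 100 µM · Compound dosing – 6.5 µM single-point dosing · Times – overnight treatment with compound plus oleate · Measured by – fluorescence imaging, 20x objective, two fields per well · Read-out – percent inhibition of filter-corrected integrated lipid droplet intensity per well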
HSF-1 act: increases HSF-1 driven luciferase reporter signal. NIH3T3-HGL HSF-1 luciferase reporter, MG132, 8 h; 100% = twice DMSO control signal. activation, % at 9 µM. 300,000 tested, 1.7% active. AID 504408;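 active = mean replicate activation of at least 50% with a set share of replicates each reaching 50%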;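 also: 0% = median of the neutral control wells and 100% = twice that signal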
PHOSPHO1 block: inhibitors of human PHOSPHO1 phosphatase. Q8TCT1. recombinant PHOSPHO1, absorbance phosphatase assay. inhibition, % at 13.3 µM. 290,000 tested, 1.1% active; in the data active = inhibition above about 60%
CHT inh: inhibits the human high affinity choline transporter; Q9GZV3; CHT-expressing cells, membrane potential dye, choline response; stronger effect = lower value; B-score at 10 µM; 310,000 tested, 0.86% active;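 active = B-score over 3 SD under the library average, and starting fluorescence ratio not unusually high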;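 also: choline stimulus applied at its EC90 after an EC20 pre-addition; B-score computed on integrated fluorescence ratio after choline addition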
CHT activ conf: human CHT activation, confirmatory screen. shares compounds with CHT PAM. CHT-expressing cells, membrane potential dye fluorescence (FDSS); % of choline EC20–EC90 response window; HEK293 expressing CHT LV-AA mutant; choline added at its EC20. activation, % at 10 µM. 2,500 tested, 91% active. AID 504833;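 active = primary screen active, with duplicate mean activation above negative control mean plus 3 SD, cut at about 11% in these data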
HEK293 MP dye: counter-screen for CHT activators: effect in parental HEK293 cells | 2,500 tested, 62% active | membrane potential dye fluorescence (FDSS); measured after EC20 choline addition | ratio readout change at 10 µM, hits read low | shares compounds with CHT PAM;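 active = duplicate-averaged ratio beyond 3 SD from buffer wells, up or down, though filed actives are nearly all decreases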
Numbers without * were called inactive. Hits are enriched below; roughly 4.9% of the tested compounds scored in any of these assays.

Screening CCCC(=O)N1CCN(c2ccc(NC(=O)c3ccc(Br)o3)cc2)CC1 returned CHT PAM inactive, HSF1 inhib -3, Hep lipid drop 10, HSF-1 act -9, PHOSPHO1 block -14 and CHT inh inactive.
For CC(C)CC(C(=O)N1CCc2ccccc2C1)N1C(=O)c2ccccc2C1=O (configuration not stated) the results were CHT PAM inactive, HSF1 inhib 2, Hep lipid drop -26, HSF-1 act 16, PHOSPHO1 block 11, CHT inh inactive, CHT activ conf 39* and HEK293 MP dye inactive.
Screening CCOc1ccccc1CN1CCNC(=O)C1CC(=O)NCCCn1cccn1 (configuration not stated) returned CHT PAM inactive, HSF1 inhib -2, Hep lipid drop 2, HSF-1 act 3, PHOSPHO1 block 54 and CHT inh inactive.
Screening c1cc(-c2nc3cc(Cc4ccc5oc(-c6ccncc6)nc5c4)ccc3o2)ccn1 returned Hep lipid drop 17 and PHOSPHO1 block 38.
For O=C(COC(=O)c1cc([N+](=O)[O-])ccc1N1CCOCC1)NCc1ccc(F)cc1 the results were CHT PAM inactive, HSF1 inhib 2, Hep lipid drop 3, HSF-1 act 10, PHOSPHO1 block 23, CHT inh inactive, CHT activ conf 56* and HEK293 MP dye inactive.
Screening Cc1ccc2[nH]c3c(c2c1)CN(C(=O)CN(C)CC1OCCO1)CC3 returned CHT PAM inactive, HSF1 inhib -5, HSF-1 act 4, PHOSPHO1 block 42 and CHT inh inactive.
`Nc1nc(N2CCN(c3ccccn3)CC2)nc2ccccc12` gave CHT PAM inactive, HSF1 inhib -6, HSF-1 act 23, PHOSPHO1 block 23, CHT inh inactive, CHT activ conf 26* and HEK293 MP dye -42*.
CC1(C)Cc2c(sc3c2C2=NCCN2C=N3)CO1 was read as CHT PAM 9.3*, HSF1 inhib -3, Hep lipid drop 12, HSF-1 act 10, PHOSPHO1 block -2, CHT inh inactive, CHT activ conf 75* and HEK293 MP dye -63*.
Screening NC(=O)CC(NC(=O)Cc1cccc2ccccc12)c1ccc(N2CCCCCCC2)c([N+](=O)[O-])c1 (configuration not stated) returned CHT PAM inactive, HSF1 inhib 8, HSF-1 act 0, PHOSPHO1 block -2 and CHT inh inactive.
`CCS(=O)(=O)c1ccc(Sc2nncn2C)c([N+](=O)[O-])c1` gave CHT PAM inactive, HSF1 inhib -3, Hep lipid drop 11, HSF-1 act 14, PHOSPHO1 block -11 and CHT inh inactive.
O=C(O)c1cc(O)ccc1NC(=O)C1CCCO1 (configuration not stated) was read as CHT PAM inactive, HSF1 inhib -5, HSF-1 act -5, PHOSPHO1 block 24 and CHT inh inactive.
`CC(C)c1ccc(CN2C(=O)NC3(CCCCCC3)C2=O)cc1` gave CHT PAM inactive, HSF1 inhib 4, Hep lipid drop -4, HSF-1 act 21, PHOSPHO1 block 10 and CHT inh inactive.
Screening CC(=O)Nc1cccc(OCCCNS(=O)(=O)c2ccc(F)cc2)c1 returned CHT PAM inactive, Hep lipid drop -2, PHOSPHO1 block 51 and CHT inh inactive.
Cc1ccccc1S(=O)(=O)Cc1ccc(C(=O)NCc2cccs2)o1 was read as CHT PAM inactive, HSF1 inhib -2, HSF-1 act 5, PHOSPHO1 block -14 and CHT inh inactive.
Screening CCN1CCCC1CNC(=O)COc1cc(=O)n(C)c2ccccc12 (configuration not stated) returned CHT PAM 7.2*, HSF1 inhib 1, HSF-1 act 7, PHOSPHO1 block -5, CHT inh inactive, CHT activ conf 43* and HEK293 MP dye -39*.
COc1ccc(/C=C2\N=C(SC)SC2=O)cc1OC was read as CHT PAM inactive, HSF1 inhib 3, HSF-1 act -1, PHOSPHO1 block -11 and CHT inh inactive.
For COc1ncccc1-c1nnn(-c2ccc(Cl)nc2)n1 the results were CHT PAM inactive, HSF1 inhib 12, Hep lipid drop -4, HSF-1 act 9, PHOSPHO1 block 43, CHT inh inactive, CHT activ conf 48* and HEK293 MP dye -41*.
`COc1ccc(C(CNC(=O)CSc2ccc(Br)cc2C)N2CCOCC2)cc1` (configuration not stated) gave CHT PAM inactive, HSF1 inhib 5, HSF-1 act 14, CHT inh inactive, CHT activ conf -1 and HEK293 MP dye inactive.
Cc1cnc(C(=O)Nc2cccc3ncccc23)cn1 was read as CHT PAM 8*, HSF1 inhib -9, HSF-1 act 7, PHOSPHO1 block -2, CHT inh inactive, CHT activ conf 43* and HEK293 MP dye -47*.
Screening CCCCCCCCCC[N+](C)(C)CC/C=C1/c2ccccc2Sc2ccc(Cl)cc21 returned CHT PAM 8.2*, HSF1 inhib 0, HSF-1 act 16, PHOSPHO1 block 36, CHT inh inactive, CHT activ conf -1 and HEK293 MP dye -47*.
For O=C(c1cccc(C(F)(F)F)c1)C1CCCN(Cc2cccn2-c2ccccn2)C1 (configuration not stated) the results were CHT PAM 12*, HSF1 inhib -2, Hep lipid drop -71, HSF-1 act 9, PHOSPHO1 block 46, CHT inh inactive, CHT activ conf -5 and HEK293 MP dye inactive.
For CCOC(=O)c1sc(=NC(=O)c2ccc(OC)c(OC)c2)n(C)c1C the results were CHT PAM inactive, HSF1 inhib -6, HSF-1 act -9, PHOSPHO1 block -24 and CHT inh inactive.
For CN(C)C=NCCn1c(N2CCOCC2)nc2c1c(=O)n(C)c(=O)n2C the results were CHT PAM 14*, HSF1 inhib -5, Hep lipid drop -1, HSF-1 act -6, PHOSPHO1 block 21, CHT inh inactive, CHT activ conf 68* and HEK293 MP dye -70*.

Compound activity from PubChem.
